The results in this text go back to ChEMBL document CHEMBL1806353, “Synthesis of antitrypanosomal 1,2-dioxane derivatives based on a natural product scaffold” (Bioorg Med Chem Lett, 2011).

Each structure is given as a SMILES string. pIC50: −log10 of the molar value.

In general, pIC50 refers to the negative decadic logarithm of the IC50, by convention in mol/L.

This assay relates to Trypanosoma brucei brucei. The assay is described as follows: Antitrypanosomal activity against blood stream form of Trypanosoma brucei brucei BF427 after 48 hrs by Alamar Blue assay. In kind it is functional, organism-based. To be noted: BF427, 48 h. Summed up: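 Bloodstream-form T. b. brucei 427, starting inoculum 2 × 10³ parasites per well, exposed to 2-fold serial drug dilutions in HMI-9 with 10% FBS for 48 h at 37 °C, 5% CO₂. Final DMSO no more than 0.08%. Alamar Blue then added for a further 4 h, fluorescence read at 544/590 nm. IC50 from three biological replicates, each averaging three technical replicates.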
A general note: The colour change of resazurin is a common sign of viable cells or microbes.

On to `C=C[C@@H]1CC[C@@H](CC(=O)OCc2ccccc2)OO1`, for which the pIC50 is 5.52. In the case of `CCOC(=O)/C=C\[C@@H]1CC[C@@H](CC(=O)OCc2ccccc2)OO1`, the pIC50 is 5.87. Next, `CCOC(=O)/C=C/[C@@H]1CC[C@@H](CC(=O)OCc2ccccc2)OO1`: 6.21; `CC(=O)/C=C\[C@@H]1CC[C@@H](CC(=O)OCc2ccccc2)OO1`: 5.73; `CC(C)(C)OC(=O)/C=C\[C@@H]1CC[C@@H](CC(=O)OCc2ccccc2)OO1`: 6.43. As for `CC(C)(C)OC(=O)/C=C/[C@@H]1CC[C@@H](CC(=O)OCc2ccccc2)OO1`, the pIC50 was 6.70.

`O=C(/C=C\[C@@H]1CC[C@@H](CC(=O)OCc2ccccc2)OO1)OCc1ccccc1` had a pIC50 of 6.62. Next, `O=C(/C=C/[C@@H]1CC[C@@H](CC(=O)OCc2ccccc2)OO1)OCc1ccccc1`: 6.19; `CC(=O)/C=C/[C@@H]1CC[C@@H](CC(=O)OCc2ccccc2)OO1`: 6.05. Next, `O=C(C[C@@H]1CC[C@@H](/C=C\C(=O)c2ccccc2)OO1)OCc1ccccc1`: 6.24; `O=C(C[C@@H]1CC[C@@H](/C=C/C(=O)c2ccccc2)OO1)OCc1ccccc1`: 6.29. The figure for `N=C(N)c1ccc(OCCCCCOc2ccc(C(=N)N)cc2)cc1` is 6.07. `N#CC=C[C@@H]1CC[C@@H](CC(=O)OCc2ccccc2)OO1` (mixture of isomers) gave a pIC50 of 5.50.
